Laboratory results published in ChEMBL document CHEMBL3352661, “Cryptochinones from Cryptocarya chinensis act as farnesoid X receptor agonists” (Bioorg Med Chem Lett, 2014).
Active and inactive are the calls of the source. The calls are words filed in the database; no cut-off is given here.

Tests used:
[1] = biological target: T1, Bile acid receptor (Homo sapiens) (UniProt Q96RI1); experiment: Agonist activity at […] (unknown origin) expressed in human HepG2 cells co-expressing rat CYP7A1 gene promoter assessed as transrepression of CYP7A1 promoter driven luciferase activity relative to untreated control; type: cell-based
T1 sequence (whole entry): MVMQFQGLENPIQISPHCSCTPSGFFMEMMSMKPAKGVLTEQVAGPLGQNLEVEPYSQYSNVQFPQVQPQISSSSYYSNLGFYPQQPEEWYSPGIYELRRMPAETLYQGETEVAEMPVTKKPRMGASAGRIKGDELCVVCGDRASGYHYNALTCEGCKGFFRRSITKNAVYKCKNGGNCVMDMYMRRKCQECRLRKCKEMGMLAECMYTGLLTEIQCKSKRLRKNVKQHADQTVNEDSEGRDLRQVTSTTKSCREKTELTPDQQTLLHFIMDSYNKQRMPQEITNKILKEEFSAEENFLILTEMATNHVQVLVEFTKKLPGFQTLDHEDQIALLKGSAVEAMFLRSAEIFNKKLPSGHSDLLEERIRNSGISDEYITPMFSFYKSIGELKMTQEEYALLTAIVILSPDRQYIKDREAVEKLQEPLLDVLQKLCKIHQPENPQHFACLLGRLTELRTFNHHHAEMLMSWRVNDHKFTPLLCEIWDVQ
Outline: (§1)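 Transient transfection of HepG2 cells (1 × 10^5/well; phenol red-free DMEM, 10% charcoal-stripped FBS, pen/strep) with pCMV-FXR (2 µg), rat CYP7A1 promoter reporter prCYP7A1-luc (6 µg) and pCMV-β-gal (1 µg). After 48 h exposure to 100 nM–10 µM, lysate luciferase was normalized to β-gal and expressed relative to DMSO (=1). 10 µM CDCA reference; at least three determinations.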

[2] = biological target: T1, Bile acid receptor (Homo sapiens); experiment: Agonist activity at […] (unknown origin) expressed in human HepG2 cells co-expressing rat CYP7A1 gene promoter assessed as transrepression of CYP7A1 promoter driven luciferase activity at 1 uM relative to untreated control; type: cell-based; outline: as §1
[3] = biological target: T1, Bile acid receptor (Homo sapiens); experiment: Agonist activity at […] (unknown origin) expressed in human HepG2 cells co-expressing rat CYP7A1 gene promoter assessed as transrepression of CYP7A1 promoter driven luciferase activity at 100 nM relative to untreated control; type: cell-based; outline: as §1
[4] = biological target: T1, Bile acid receptor (Homo sapiens); experiment: Agonist activity at […] (unknown origin) expressed in human HepG2 cells co-expressing human SHP gene promoter assessed as transactivation of SHP promoter driven luciferase activity at 100 nM relative to untreated control; type: cell-based
[5] = biological target: T1, Bile acid receptor (Homo sapiens); experiment: Agonist activity at […] (unknown origin) expressed in human HepG2 cells co-expressing human PLTP gene promoter assessed as transactivation of PLTP promoter driven luciferase activity at 100 nM relative to untreated control; type: cell-based
Outline: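 HepG2 cells (1 × 10^5 cells/well, phenol red-free DMEM, 10% charcoal-stripped FBS, pen/strep) transfected the next day with wild-type FXR plasmid pCMV-FXR (2 µg), pPLTP-Luc reporter (6 µg) and pCMV-β-gal (1 µg). Dosed 48 h at 100 nM–10 µM. Luciferase normalized to β-gal, expressed relative to DMSO (=1), 10 µM CDCA reference; mean ± SD of ≥3 determinations.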

[6] = biological target: T1, Bile acid receptor (Homo sapiens); experiment: Agonist activity at […] (unknown origin) expressed in human HepG2 cells co-expressing rat CYP7A1 gene promoter assessed as transrepression of CYP7A1 promoter driven luciferase activity at 10 uM relative to untreated control; type: cell-based; outline: as §1
HepG2 = experiment: Toxicity against human HepG2 cells assessed as effect on cell growth at 100 nM to 1 uM; type: cell-based; conditions: hepg2, 0.1 µM
[7] = biological target: T1, Bile acid receptor (Homo sapiens); experiment: Agonist activity at […] (unknown origin) expressed in human HepG2 cells co-expressing human PLTP gene promoter assessed as transactivation of PLTP promoter driven luciferase activity relative to untreated control; type: cell-based
[8] = biological target: T1, Bile acid receptor (Homo sapiens); experiment: (§2) Agonist activity at GAL4 DNA binding domain tagged FXR ligand binding domain (unknown origin) expressed in human HepG2 cells assessed as receptor transactivation measured by relative luciferase activity at 1 uM by luciferase reporter gene based mammalian one-hybrid assay relative to untreated control; type: cell-based
Outline: (§3)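 HepG2 cells seeded at 1 × 10^5 cells/well in phenol red-free DMEM with 10% charcoal-stripped FBS and penicillin/streptomycin. Next day transfected with pGAL4-FXR LBD (2 µg), pG5-luc (6 µg) and pCMV-β-gal normalizer (1 µg). Treated 48 h at 100 nM–10 µM, DMSO vehicle, 10 µM CDCA reference. Luciferase/β-gal ratio expressed relative to DMSO (=1); at least triplicate.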

[9] = biological target: T2, Peroxisome proliferator-activated receptor gamma (Homo sapiens) (UniProt P37231); experiment: Agonist activity at PPARgamma (unknown origin) by receptor transactivation assay
T2 sequence (whole entry): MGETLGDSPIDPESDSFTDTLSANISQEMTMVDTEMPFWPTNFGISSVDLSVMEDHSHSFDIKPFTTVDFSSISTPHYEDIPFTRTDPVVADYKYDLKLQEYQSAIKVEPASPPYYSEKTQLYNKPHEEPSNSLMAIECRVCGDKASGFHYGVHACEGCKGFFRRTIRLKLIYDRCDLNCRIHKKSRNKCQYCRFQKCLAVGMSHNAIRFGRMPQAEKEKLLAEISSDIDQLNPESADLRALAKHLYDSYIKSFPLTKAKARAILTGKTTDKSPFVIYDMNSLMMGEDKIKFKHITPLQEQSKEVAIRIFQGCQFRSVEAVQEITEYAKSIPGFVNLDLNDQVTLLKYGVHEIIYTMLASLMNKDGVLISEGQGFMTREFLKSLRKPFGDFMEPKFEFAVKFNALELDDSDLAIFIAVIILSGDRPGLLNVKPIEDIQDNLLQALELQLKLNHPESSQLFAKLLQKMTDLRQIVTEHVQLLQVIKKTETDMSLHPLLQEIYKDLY

[10] = biological target: T1, Bile acid receptor (Homo sapiens); experiment: as §2, with “100 nM” for “1 uM”; type: cell-based; outline: as §3
[11] = biological target: T1, Bile acid receptor (Homo sapiens); experiment: Agonist activity at […] (unknown origin) expressed in human HepG2 cells co-expressing human SHP gene promoter assessed as transactivation of SHP promoter driven luciferase activity at 1 uM relative to untreated control; type: cell-based
[12] = biological target: T1, Bile acid receptor (Homo sapiens); experiment: Agonist activity at […] (unknown origin) expressed in human HepG2 cells co-expressing human SHP gene promoter assessed as transactivation of SHP promoter driven luciferase activity at 100 nM to 10 uM relative to untreated control; type: cell-based

| Activity [1] | Activity [2] | Activity [3] | Activity [4] | Activity [5] | inhibition [6] [%] | Activity [7] | fold change (FC) [8] | Activity [9] | Activity [10] | fold change (FC) [11] | Activity [12] | Structure (SMILES) | Activity (HepG2) |
| --- | --- | --- | --- | --- | --- | --- | --- | --- | --- | --- | --- | --- | --- |
| Dose-dependent effect | inactive | inactive | Active | inactive | 60 | Dose-dependent effect | 1.5 | inactive | inactive | 3 |  | CO[C@H]1CC2=C(C(=O)C[C@@H](c3ccccc3)O2)[C@H]2CC(=O)O[C@@H]12 [7-O-METHYLCRYPTOCHINONE A] | Non-toxic |
| Dose-dependent effect | inactive | inactive | Active | inactive | 60 | Dose-dependent effect | 1.5 | inactive | inactive | 3 |  | CO[C@H]1CC2=C(C(=O)C[C@@H](c3ccccc3)O2)[C@@H]2CC(=O)O[C@H]12 [7-O-METHYLCRYPTOCHINONE B] | Non-toxic |
| Dose-dependent effect | Active | inactive |  | inactive | 60 | Dose-dependent effect | 1.5 | inactive | inactive |  | Active | O=C1C[C@@H]2C3=C(C[C@H](O)[C@@H]2O1)O[C@H](c1ccccc1)CC3=O [CRYPTOCHINONE A] | Non-toxic |
| Dose-dependent effect | Active | inactive |  | inactive | 60 | Dose-dependent effect | 1.5 | inactive | inactive |  | Active | O=C1C[C@H]2C3=C(C[C@H](O)[C@H]2O1)O[C@H](c1ccccc1)CC3=O [CRYPTOCHINONE B] | Non-toxic |
